Only some compounds are listed: those with a hit (about 1.7% of all), similar ones and a draw of the others.
CASP6 VEID inh = caspase-6 (human) enzyme inhibition; P55212; purified caspase-6, Z-VEID-R110 cleavage fluorescence; inhibition, % at 12.5 µM; actives 0.53% (n = 350,000); AID 686996;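 active = mean inhibition across replicates at least about 35%, with every replicate also reaching that limit, limit read from the data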
DNMT1 inh = DNMT1 (human) enzyme inhibition | P26358 | DNMT1 molecular beacon, Hinp1I cleavage, fluorescence | inhibition (reported as % activation of signal), % at 10 µM | actives 0.83% (n = 360,000); in the data active = inhibition above about 50%
LMPTP inh = LMPTP (human) inhibition; AID 651560; actives 0.22% (n = 360,000); recombinant LMPTP-A, OMFP fluorogenic substrate, fluorescence intensity; inhibition, % at 20 µM; P24666;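 active = compounds that cut the enzyme signal by at least half of the control window in the single-dose screen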
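Test system: LMPTP-A phosphatase enzyme. Amount: LMPTP-A at 0.625 nM final in the reaction. Reagent: OMFP substrate, 400 µM final. Times: 50 min at room temperature. Signal: endpoint fluorescence intensity from OMFP dephosphorylation. Read-out basis: % inhibition. Benchmarks: no-enzyme and uninhibited controls.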
Scp-1 inhibitor = inhibitors of human Scp-1 phosphatase; Recombinant Scp1, phosphopeptide, malachite green phosphate absorbance; AID 493091; actives 0.88% (n = 340,000); Q9GZU7; inhibition, % at 20 µM;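 active = inhibition above about 50% at 20 µM, limit read from the data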
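Test system: SCP-1 catalytic domain; Buffer or medium: Acidic Tris acetate buffer with magnesium and detergent; Also added: Phosphorylated 17-residue peptide substrate; Compound: single 20 µM dose, 1% DMSO; Schedule: enzyme reaction 45 min at room temperature, colour 5 min, stabilisation 30 min; Signal: Phosphate-binding colour reagent, absorbance read at 630 nm.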
STEP inh = blocks human striatal-enriched tyrosine phosphatase. AID 588621. actives 0.25% (n = 360,000). recombinant STEP, OMFP fluorogenic substrate, fluorescence. inhibition, % at 20 µM;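 active = inhibition at 20 µM, scaled per plate between control wells, above about 37%, limit read from the data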
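medium = Bis-Tris buffer pH 6.0, 2.5 mM DTT, 0.005% Tween 20 | test system = STEP (striatal-enriched tyrosine phosphatase) enzyme, cell-free | measure = normalized % inhibition | compound dosing = 20 µM, 1% DMSO | also added = 25 µM OMFP | schedule = reaction 20 min, ambient temperature | measured by = fluorescence read at 480 nm ex / 540 nm em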
SUMO1-SIM PPI = SUMO1-SIM interaction modulation; inhibition, % at 20 µM; actives 0.33% (n = 360,000); SUMO1 binding to a labelled peptide, TR-FRET, 1 h; AID 602429; P63165; in the data active = inhibition above about 37%
Scp-1 conf = Scp-1 (human) inhibition, single-dose confirmed; shares compounds with Scp-1 inhibitor; recombinant SCP-1 catalytic domain, phosphate release, malachite green absorbance; inhibition, % at 20 µM; actives 61% (n = 2,500); AID 540281
MG interference = colorimetric interference in Scp-1 counter-screen; apparent inhibition (interference), % at 20 µM; AID 540313; shares compounds with Scp-1 inhibitor; 2,500 tested, under 10 active; Colorimetric interference counterscreen, malachite green absorbance 630 nm;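 also: compounds added after enzyme reaction finished so only phosphate colour detection is probed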
Scp-1 Tm shift = binds human Scp-1, shifting its melting temperature. shares compounds with Scp-1 inhibitor. Recombinant SCP1, Sypro Orange thermal shift Tm. thermal shift relative to vanadate control, % at 40 µM. actives 25% (n = 1,500). AID 540329;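 active = substances whose mean melting-temperature shift, as a percentage of the reference inhibitor's shift, reaches about 5.3%, limit read from the data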
Hits are given with their value.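 The calls were made as follows, unless noted: active = inhibition of at least 30% at 20 µM; inactive = the rest.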

For CC[n+]1c(C)cc(C)n1-c1ccccc1 the results were CASP6 VEID inh inactive, DNMT1 inh inactive, LMPTP inh inactive, Scp-1 inhibitor 95, STEP inh inactive, SUMO1-SIM PPI inactive, Scp-1 conf 92, MG interference inactive and Scp-1 Tm shift inactive.
O=C(Nc1nc(-c2ccco2)c(-c2ccco2)s1)C1CC(=O)N(c2ccc3c(c2)OCCO3)C1 (stereo unspecified) was read as DNMT1 inh 72, LMPTP inh inactive, Scp-1 inhibitor 82, STEP inh inactive, SUMO1-SIM PPI inactive, Scp-1 conf 57, MG interference inactive and Scp-1 Tm shift 13.
For C[C@H](CO)N1C[C@H](C)[C@@H](CN(C)C(=O)Nc2ccc3c(c2)OCO3)Oc2ccc(NS(=O)(=O)c3cn(C)cn3)cc2C1=O the results were CASP6 VEID inh inactive, DNMT1 inh inactive, LMPTP inh inactive, Scp-1 inhibitor 69, STEP inh inactive, SUMO1-SIM PPI inactive, Scp-1 conf inactive and MG interference inactive.
`N#Cc1cccc(NC(=O)CSc2sc3c(O)cc(=O)[nH]c3c2C#N)c1` gave CASP6 VEID inh inactive, DNMT1 inh inactive, LMPTP inh 70, Scp-1 inhibitor 50, STEP inh inactive, SUMO1-SIM PPI inactive, Scp-1 conf inactive and MG interference inactive.
CN(CC(=O)Nc1cccc(F)c1)CC(=O)Nc1cccc(S(=O)(=O)N(C)c2ccccc2)c1 was read as CASP6 VEID inh inactive, DNMT1 inh inactive, LMPTP inh inactive, Scp-1 inhibitor inactive, STEP inh inactive and SUMO1-SIM PPI inactive.
Screening COc1cccc(/C=N/NC(=O)CNC(=O)C2COc3ccccc3O2)c1O (stereo unspecified) returned CASP6 VEID inh inactive, DNMT1 inh inactive, LMPTP inh inactive, Scp-1 inhibitor inactive, STEP inh inactive and SUMO1-SIM PPI inactive.
`C[C@H](NC(=O)c1ncn2c1c(=O)[nH]c1ccccc12)c1ccccc1` gave CASP6 VEID inh inactive, DNMT1 inh inactive, LMPTP inh inactive, STEP inh inactive and SUMO1-SIM PPI inactive.
For COc1ccc(OC)c(Nc2nnc(C)c(=O)[nH]2)c1 the results were CASP6 VEID inh inactive and Scp-1 inhibitor inactive.
Cn1c(C(=O)NCCC2=CCCCC2)cc2c(=O)n3ccccc3nc21 was read as DNMT1 inh inactive, LMPTP inh inactive, Scp-1 inhibitor inactive, STEP inh inactive and SUMO1-SIM PPI inactive.
`Cc1cc(NC(=O)CCC(=O)N(CC(C)C)C(C(=O)NC(C)(C)C)c2ccccc2Cl)no1` (stereo unspecified) gave CASP6 VEID inh inactive, DNMT1 inh inactive, LMPTP inh inactive, Scp-1 inhibitor inactive, STEP inh inactive and SUMO1-SIM PPI inactive.
CCOc1ccc(Nc2ccc(N)c(S(=O)(=O)O)c2)cc1 was read as CASP6 VEID inh 92, DNMT1 inh 87, LMPTP inh 74, Scp-1 inhibitor 84, STEP inh 81, SUMO1-SIM PPI 37, Scp-1 conf 66, MG interference inactive and Scp-1 Tm shift 20.
`CC1CCN(C(=O)c2cc(-c3ccco3)on2)CC1` gave CASP6 VEID inh inactive, DNMT1 inh inactive, LMPTP inh inactive, Scp-1 inhibitor inactive, STEP inh inactive and SUMO1-SIM PPI inactive.
`O=C(O)c1cc(S(=O)(=O)O)ccc1O` gave DNMT1 inh inactive, LMPTP inh inactive, Scp-1 inhibitor inactive, STEP inh inactive and SUMO1-SIM PPI inactive.
Screening COc1ccc(/C=N/NC(=O)CCn2c3ccccc3c3ccccc32)cc1O returned DNMT1 inh inactive, LMPTP inh inactive, Scp-1 inhibitor 56, STEP inh inactive, SUMO1-SIM PPI inactive, Scp-1 conf inactive and MG interference inactive.
Screening Cn1c(SCC(=O)Nc2ccccc2)nc(O)cc1=O returned CASP6 VEID inh inactive, DNMT1 inh inactive, LMPTP inh inactive, Scp-1 inhibitor inactive, STEP inh inactive, SUMO1-SIM PPI inactive, Scp-1 conf inactive and MG interference inactive.
CC1CCN(C(=O)c2cc(-c3ccccc3O)on2)CC1 was read as CASP6 VEID inh inactive, DNMT1 inh inactive, LMPTP inh inactive, Scp-1 inhibitor 53, STEP inh inactive, SUMO1-SIM PPI inactive, Scp-1 conf inactive and MG interference inactive.
For Cc1ccc(S(=O)(=O)N2CC[C@@H]3[C@H](CO)N(C)c4ccc(-c5ccc(C#N)cc5)cc4[C@@H]32)cc1 the results were CASP6 VEID inh inactive.
`CCCc1n(CC(O)COC2CCCCC2)c2ccccc2[n+]1C` (stereo unspecified) gave CASP6 VEID inh inactive, DNMT1 inh inactive, LMPTP inh inactive, Scp-1 inhibitor 100, STEP inh inactive, SUMO1-SIM PPI inactive, Scp-1 conf 77, MG interference inactive and Scp-1 Tm shift inactive.
COc1cccc(C2c3c(-c4ccccc4)n[nH]c3C(=O)N2c2ccc(C(=O)O)cc2)c1 (stereo unspecified) was read as CASP6 VEID inh inactive, DNMT1 inh inactive, LMPTP inh inactive, Scp-1 inhibitor 53, STEP inh inactive, SUMO1-SIM PPI inactive, Scp-1 conf 52, MG interference inactive and Scp-1 Tm shift 24.
`Cc1ccccc1-c1nnn(C/C(N)=N/O)n1` gave CASP6 VEID inh inactive, DNMT1 inh inactive, LMPTP inh inactive, Scp-1 inhibitor inactive, STEP inh inactive and SUMO1-SIM PPI inactive.
N#Cc1c(SCC(=O)Nc2cccc(F)c2)sc2c(O)cc(=O)[nH]c12 was read as CASP6 VEID inh 44, DNMT1 inh inactive, LMPTP inh inactive, Scp-1 inhibitor 58, STEP inh inactive, SUMO1-SIM PPI inactive, Scp-1 conf 60, MG interference inactive and Scp-1 Tm shift 7.7.
Cc1ccc(S(=O)(=O)NC(=O)c2cccc(Br)c2)cc1 was read as CASP6 VEID inh inactive, DNMT1 inh inactive, LMPTP inh inactive, Scp-1 inhibitor inactive, STEP inh inactive and SUMO1-SIM PPI inactive.
`CC(C)c1ccc(/C=C/C(=O)NCCC2=CCCCC2)cc1` gave CASP6 VEID inh inactive, DNMT1 inh inactive, LMPTP inh inactive, Scp-1 inhibitor inactive, STEP inh inactive and SUMO1-SIM PPI inactive.
For O=C(C[C@@H]1CC[C@H](NC(=O)C2CCC2)[C@H](CO)O1)Nc1nccs1 the results were CASP6 VEID inh inactive.
For C[C@H](NC(=O)CC[C@H]1O[C@@H](n2ccc(=O)[nH]c2=O)[C@H](O)[C@@H]1O)C(=O)O the results were CASP6 VEID inh inactive, DNMT1 inh inactive, LMPTP inh inactive, STEP inh inactive and SUMO1-SIM PPI inactive.
